We go through three compounds from publication PMC7056570 (Molecular cancer therapeutics, 2019).

For data set [1], the system named is parental 697 leukemic cells. Kind of data set: Cell proliferation of parental leukemic cells, 3 days. As to conditions: 72 h, read-out: IC50 in 697 cells. The class given is cell-based.
Data set [2] relates to panel of MPNST, schwannoma, and meningioma cell lines. Kind of data set: Growth-inhibitory activity compared in the cell line panel. To be noted: all cell lines tested. The class given is cell-based. Summed up: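 Compounds were made up as 10-mM stocks in DMSO. Cell lines were authenticated by STR genotyping and confirmed mycoplasma-free. Proliferation was read by resazurin assay.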

For data set [3], the system named is silvestrol-resistant 697-R leukemic cells. The experiment in a line: Cell proliferation of MDR1-overexpressing leukemic cells, 3 days. As to conditions: for sensitivity to MDR1 inhibition: 697-R versus 697 cells. It is filed as cell-based.
In a further data set the test system is ST8814 MPNST cells. The experiment in a line: Flow cytometry cell cycle analysis, ST8814. It is filed as cell-based, human. As to conditions: one- or two-IC50 doses, three days. In general terms: Flow cytometry measures light scatter and fluorescence of single cells or particles in a stream.
The next data set concerns STS26T MPNST cells. The experiment in a line: Flow cytometry cell cycle analysis, STS26T. It is filed as cell-based, human. As to conditions: one- or two-IC50 doses, three days.
A further data set is described as follows: Toxicology study in dogs. To be noted: same protocol, same lab. The class given is in vivo.
The conditions of data set [4]: cited from earlier work.

Take `COc1ccc([C@@]23Oc4cc(OC)cc(OC)c4[C@]2(O)[C@H](O)[C@H](C(N)=O)[C@H]3c2ccccc2)cc1` [Didesmethylrocaglamide]: the IC50 (as a rule, the concentration at which inhibition is half-maximal) in data set [1] worked out at 3 nM. For the same compound, the “potency relative to silvestrol” value in data set [2] is ~ 2 fold. For the same compound, the “sensitivity to MDR1 inhibition” value in data set [3] was “not sensitive to MDR1 inhibition”. The G2/M fraction result with ST8814 MPNST cells and in the data set with STS26T MPNST cells was “marked increase in the G2/M fraction” throughout.

For the compound `COc1ccc([C@@]23Oc4cc(OC)cc(OC)c4[C@]2(O)[C@H](O)[C@H](C(=O)N(C)C)[C@H]3c2ccccc2)cc1` [Rocaglamide], in data set [1], the IC50 is 8 nM. Moreover, the “sensitivity to MDR1 inhibition” value in data set [3] is “not sensitive to MDR1 inhibition”. In addition, the G2/M fraction entry in the data set on ST8814 MPNST cells and in the data set on STS26T MPNST cells was “marked increase in the G2/M fraction” throughout. The “pulmonary toxicity in dogs” value in the data set “Toxicology study in dogs” is recorded as “did not produce adverse pulmonary findings”.

On to `COC(=O)[C@H]1[C@@H](O)[C@@]2(O)c3c(OC)cc(O[C@@H]4O[C@@H]([C@H](O)CO)CO[C@H]4OC)cc3O[C@@]2(c2ccc(OC)cc2)[C@@H]1c1ccccc1` [Silvestrol, reference compound], for which the IC50 in data set [1] stood at 3.5 nM; in data set [3] (MDR1, 72 h, read-out: IC50 in 697-R cells), 26 nM. For the same compound, in “Toxicology study in dogs”, the “pulmonary toxicity in dogs” value was “massive lung damage”. Further, the oral bioavailability in data set [4] was less than 2%.
